In ChEMBL document CHEMBL4732082, “Development of novel benzimidazole-derived neddylation inhibitors for suppressing tumor growth invitro and invivo” (Eur J Med Chem, 2021):
Active and inactive are the calls of the source. The calls are words filed in the database; no cut-off is given here.

Experiments:
[1] = target: T1, NEDD8-activating enzyme E1 catalytic subunit (Homo sapiens, UniProt Q8TBC4); test: Inhibition of NAE (unknown origin)-mediated neddylation assessed as suppression of cullin1-Nedd8 adduct formation preincubated for 10 mins followed by ATP addition and measured after 30 mins by immunoblot analysis
T1 sequence (Q8TBC4 whole entry): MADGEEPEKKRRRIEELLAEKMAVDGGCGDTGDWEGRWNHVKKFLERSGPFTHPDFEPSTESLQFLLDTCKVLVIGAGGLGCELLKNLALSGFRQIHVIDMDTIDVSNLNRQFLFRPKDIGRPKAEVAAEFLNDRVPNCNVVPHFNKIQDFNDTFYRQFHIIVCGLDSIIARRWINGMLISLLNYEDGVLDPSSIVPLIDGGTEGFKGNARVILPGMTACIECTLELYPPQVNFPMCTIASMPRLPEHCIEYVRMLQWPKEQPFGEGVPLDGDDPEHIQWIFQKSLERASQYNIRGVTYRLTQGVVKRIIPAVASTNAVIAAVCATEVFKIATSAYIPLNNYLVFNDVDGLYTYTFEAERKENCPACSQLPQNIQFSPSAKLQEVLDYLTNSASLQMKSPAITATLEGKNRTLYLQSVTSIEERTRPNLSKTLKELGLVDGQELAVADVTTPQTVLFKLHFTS

BEAS-2B = test: Cytotoxicity against human BEAS-2B cells incubated for 48 hrs by CCK-8 assay; assay type: cell-based
How it was run: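 Cells from ATCC, passaged six times, grown in DMEM with 10% FBS and penicillin/streptomycin at 37 °C under 5% CO2. Seeded at 2500 cells/well, cultured overnight, treated 48 h, viability read by CCK-8. Run in triplicate; values are the mean of three experiments.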

[2] = target: T2, NEDD8-activating enzyme E1 regulatory subunit (Homo sapiens) (UniProt Q13564); test: Inhibition of NAE-mediated neddylation in human A549 cells assessed as suppression of cullin1-Nedd8 adduct formation at 12.5 to 25 uM measured after 6 to 12 hrs by Western blot analysis; assay type: cell-based; settings: dose 12.5-25 µM, time 6-12 hrs
T2 sequence (whole entry): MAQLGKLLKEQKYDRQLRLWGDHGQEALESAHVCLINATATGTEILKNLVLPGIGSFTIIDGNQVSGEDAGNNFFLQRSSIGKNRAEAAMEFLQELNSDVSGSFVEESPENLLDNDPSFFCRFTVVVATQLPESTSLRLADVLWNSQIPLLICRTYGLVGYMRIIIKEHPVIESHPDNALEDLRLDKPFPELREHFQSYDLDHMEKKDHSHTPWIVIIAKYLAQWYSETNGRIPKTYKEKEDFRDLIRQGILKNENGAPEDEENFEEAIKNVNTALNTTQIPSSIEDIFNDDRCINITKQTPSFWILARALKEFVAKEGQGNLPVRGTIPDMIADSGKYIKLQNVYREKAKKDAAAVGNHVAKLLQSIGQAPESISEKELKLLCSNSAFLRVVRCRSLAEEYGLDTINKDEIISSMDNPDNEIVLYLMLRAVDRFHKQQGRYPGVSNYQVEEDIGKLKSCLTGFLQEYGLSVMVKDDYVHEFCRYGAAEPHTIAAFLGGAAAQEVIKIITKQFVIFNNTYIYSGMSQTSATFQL
How it was run: (§1)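 A549 cells were treated 6 or 12 h with graded concentrations (4.5–75 μM) against a 0.1% DMSO control. Cells were washed in cold PBS, lysed in RIPA on ice and cleared by centrifugation, and protein was normalized. Cullin-Nedd8 was resolved on non-reducing SDS-PAGE and Wee1/p27 under reducing conditions, then detected by Western blot.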

A549 [3] = test: Induction of Wee1 accumulation in human A549 cells at 50 uM incubated for 6 to 12 hrs by Western blot analysis; assay type: functional, cell-based; settings: time 6-12 hrs; how it was run: as §1
A549 [4] = test: Induction of p27 accumulation in human A549 cells at 50 uM incubated for 6 to 12 hrs by Western blot analysis; assay type: functional, cell-based; settings: time 6-12 hrs; how it was run: as §1
A549 [5] = test: Induction of apoptosis in human A549 cells assessed as increase in ratio of early and late apoptotic cells at 10 to 40 uM after 48 hrs by Annexin V-FITC/PI double staining based flow cytometric analysis (reference value: 2.6%); assay type: functional; settings: dose 10-40 µM
[6] = Toxicity in nude mouse assessed as effect on body weight at 30 mg/kg, qd after 24 days; assay type: organism-based; settings: in vivo, 576 h, time 24 day
How it was run: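 Female nude mice were inoculated subcutaneously with 2×10^6 A549 cells in 0.1 mL PBS. At tumor volume 70–100 mm³, mice were randomized into 5 groups of 6. Dosing was ip or oral gavage, once daily on a 5-days-on/2-days-off schedule, with 10% 2-hydroxypropyl-β-cyclodextrin/water as vehicle control. Body weight and tumor volume were measured every two days; tumors were weighed at sacrifice. Significance by two-tailed Student's t-test.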

A549 [7] = test: Induction of apoptosis in human A549 cells assessed as early apoptotic cells at 20 uM after 48 hrs by Annexin V-FITC/PI double staining based flow cytometric analysis (reference value: 2.04%); assay type: functional
A549 [8] = test: Induction of apoptosis in human A549 cells assessed as live cells at 40 uM after 48 hrs by Annexin V-FITC/PI double staining based flow cytometric analysis (reference value: 91.8%); assay type: functional

## CCOc1nc2cccc(C(=O)NCCc3ccc(Cl)cc3Cl)c2n1Cc1ccc(-c2ccccc2-c2nnn[nH]2)cc1
[1]
  IC50: 5.51 µM
BEAS-2B
  IC50: 79.4 µM
[2]
  inhibition: Active
A549 [3]
  Activity: Active
A549 [4]
  Activity: Active
A549 [5]
  Activity: 35.81%
[6]
  Activity: Non-Toxic
A549 [7]
  Activity: 18.6%
A549 [8]
  Activity: 63.2%
